Data set [1] can be described thus: Uptake in rat striatum 60 minutes after administration of the radiolabeled [11C]-compound. It is filed as ADME, tissue-based. The conditions noted are these: in vivo, 1 h. The method, boiled down: (§1)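 Male Sprague-Dawley rats received the [11C] radioligand iv and were sacrificed at 10, 30 or 60 min. Brain regions were dissected and radioactivity counted. Uptake is expressed as %ID/g, mean ± SD, n = 3 animals per group.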

Data set [2] in a line: Uptake in rat frontal cortex 30 minutes after administration of the radiolabeled [11C]-compound. It is filed as ADME, tissue-based. As to conditions: in vivo, 0.5 h. Put shortly: as §1
Data set [3] is described as follows: Uptake in rat blood 60 minutes after administration of the radiolabeled [11C]-compound. It is filed as ADME, tissue-based. As to conditions: 1 h.
Data set [4] in a line: Uptake in rat striatum 30 minutes after administration of the radiolabeled [11C]-compound. It is filed as ADME, tissue-based. As to conditions: in vivo, 0.5 h. The method, boiled down:
as §1

Data set [5] can be described thus: Uptake in rat blood 30 minutes after administration of the radiolabeled [11C]-compound. The data set is classed as ADME, tissue-based. As to conditions: 0.5 h.
A short description of data set [6]: Uptake in rat hippocampus 10 minutes after administration of the radiolabeled [11C]-compound. The data set is classed as ADME, tissue-based. The conditions noted are these: in vivo. The method, boiled down:
as §1

Data set [7] is described as follows: Uptake in rat hippocampus 60 minutes after administration of the radiolabeled [11C]-compound. The data set is classed as ADME, tissue-based. As to conditions: in vivo, 1 h. The method, boiled down: as §1
Data set [8] can be described thus: Uptake in rat hippocampus 30 minutes after administration of the radiolabeled [11C]-compound. The data set is classed as ADME, tissue-based. As to conditions: in vivo, 0.5 h. The method, boiled down: as §1
A short description of data set [9]: Uptake in rat cerebellum 30 minutes after administration of the radiolabeled [11C]-compound. The data set is classed as ADME, tissue-based. The conditions noted are these: in vivo, 0.5 h. The method, boiled down:
as §1

A short description of data set [10]: Uptake in rat frontal cortex 60 minutes after administration of the radiolabeled [11C]-compound. It is filed as ADME, tissue-based. As to conditions: in vivo, 1 h. Put shortly: as §1
Data set [11] can be described thus: Uptake in rat cerebellum 60 minutes after administration of the radiolabeled [11C]-compound. The data set is classed as ADME, tissue-based. As to conditions: in vivo, 1 h. The method, boiled down: as §1
Data set [12] in a line: Uptake in rat medulla 10 minutes after administration of the radiolabeled [11C]-compound. It is filed as ADME, tissue-based, Medulla of organ. As to conditions: in vivo. The method, boiled down: as §1
Data set [13] in a line: Uptake in rat frontal cortex 10 minutes after administration of the radiolabeled [11C]-compound. It is filed as ADME, tissue-based. The conditions noted are these: in vivo. Put shortly:
as §1

The nature of data set [14]: Uptake in rat striatum 10 minutes after administration of the radiolabeled [11C]-compound. The data set is classed as ADME, tissue-based. As to conditions: in vivo. Put shortly:
as §1

Data set [15] in a line: Uptake in rat blood 10 minutes after administration of the radiolabeled [11C]-compound. It is filed as ADME, tissue-based.
A short description of data set [16]: Uptake in rat medulla 30 minutes after administration of the radiolabeled [11C]-compound. It is filed as ADME, tissue-based, Medulla of organ. The conditions noted are these: in vivo, 0.5 h. Put shortly:
as §1

A short description of data set [17]: Uptake in rat cerebellum 10 minutes after administration of the radiolabeled [11C]-compound. It is filed as ADME, tissue-based. The conditions noted are these: in vivo. The method, boiled down:
as §1

Data set [18] deals with Metabotropic glutamate receptor 5 (Rattus norvegicus, UniProt P31424). Put plainly: In vitro affinity for cloned rat metabotropic glutamate 5 receptors stably expressed on CHO cells determined in radioligand binding assay. The data set is classed as cell-based.
Data set [19] has as its target Metabotropic glutamate receptor 1 (Rattus norvegicus, UniProt P23385). Put plainly: In vitro affinity for cloned rat metabotropic glutamate 1 receptors stably expressed on CHO cells determined using [3H]-R214127 as radioligand. The data set is classed as cell-based.
Data set [20] is described as follows: Uptake in rat medulla 60 minutes after administration of the radiolabeled [11C]-compound. The conditions noted are these: in vivo, 1 h. It is filed as ADME, tissue-based, Medulla of organ. The method, boiled down: as §1

Sequence of Metabotropic glutamate receptor 5 (P31424 whole entry): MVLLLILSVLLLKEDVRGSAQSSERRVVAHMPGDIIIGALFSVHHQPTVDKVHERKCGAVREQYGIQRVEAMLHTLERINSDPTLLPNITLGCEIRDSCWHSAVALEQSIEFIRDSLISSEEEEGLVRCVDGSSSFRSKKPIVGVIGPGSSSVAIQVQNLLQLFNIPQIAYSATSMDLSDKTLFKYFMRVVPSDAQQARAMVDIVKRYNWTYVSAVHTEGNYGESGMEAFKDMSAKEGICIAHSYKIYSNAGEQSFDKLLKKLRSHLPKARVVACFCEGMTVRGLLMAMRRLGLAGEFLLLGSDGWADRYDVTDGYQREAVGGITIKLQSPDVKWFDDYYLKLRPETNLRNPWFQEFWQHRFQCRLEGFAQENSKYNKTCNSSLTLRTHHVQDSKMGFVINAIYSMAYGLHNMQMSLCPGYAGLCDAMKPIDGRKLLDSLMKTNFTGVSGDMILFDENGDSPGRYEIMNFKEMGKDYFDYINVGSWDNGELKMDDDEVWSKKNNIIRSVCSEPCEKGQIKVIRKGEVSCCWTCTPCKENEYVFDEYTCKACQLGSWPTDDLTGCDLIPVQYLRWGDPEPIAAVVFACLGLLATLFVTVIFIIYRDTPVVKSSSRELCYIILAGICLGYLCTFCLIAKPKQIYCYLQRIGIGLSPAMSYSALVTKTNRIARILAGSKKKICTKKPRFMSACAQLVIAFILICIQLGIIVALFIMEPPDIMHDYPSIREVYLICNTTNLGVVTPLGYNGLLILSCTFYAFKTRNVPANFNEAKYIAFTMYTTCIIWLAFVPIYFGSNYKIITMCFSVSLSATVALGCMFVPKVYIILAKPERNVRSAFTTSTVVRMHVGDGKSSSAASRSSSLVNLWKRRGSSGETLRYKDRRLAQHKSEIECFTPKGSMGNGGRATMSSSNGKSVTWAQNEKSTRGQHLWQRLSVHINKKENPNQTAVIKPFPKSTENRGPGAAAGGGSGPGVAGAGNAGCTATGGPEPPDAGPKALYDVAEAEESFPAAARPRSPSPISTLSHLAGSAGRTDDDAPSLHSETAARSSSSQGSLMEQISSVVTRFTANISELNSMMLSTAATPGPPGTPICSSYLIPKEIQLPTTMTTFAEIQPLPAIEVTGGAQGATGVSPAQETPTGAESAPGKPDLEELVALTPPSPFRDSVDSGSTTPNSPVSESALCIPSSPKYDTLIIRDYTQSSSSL
Sequence of Metabotropic glutamate receptor 1 (P23385 whole entry): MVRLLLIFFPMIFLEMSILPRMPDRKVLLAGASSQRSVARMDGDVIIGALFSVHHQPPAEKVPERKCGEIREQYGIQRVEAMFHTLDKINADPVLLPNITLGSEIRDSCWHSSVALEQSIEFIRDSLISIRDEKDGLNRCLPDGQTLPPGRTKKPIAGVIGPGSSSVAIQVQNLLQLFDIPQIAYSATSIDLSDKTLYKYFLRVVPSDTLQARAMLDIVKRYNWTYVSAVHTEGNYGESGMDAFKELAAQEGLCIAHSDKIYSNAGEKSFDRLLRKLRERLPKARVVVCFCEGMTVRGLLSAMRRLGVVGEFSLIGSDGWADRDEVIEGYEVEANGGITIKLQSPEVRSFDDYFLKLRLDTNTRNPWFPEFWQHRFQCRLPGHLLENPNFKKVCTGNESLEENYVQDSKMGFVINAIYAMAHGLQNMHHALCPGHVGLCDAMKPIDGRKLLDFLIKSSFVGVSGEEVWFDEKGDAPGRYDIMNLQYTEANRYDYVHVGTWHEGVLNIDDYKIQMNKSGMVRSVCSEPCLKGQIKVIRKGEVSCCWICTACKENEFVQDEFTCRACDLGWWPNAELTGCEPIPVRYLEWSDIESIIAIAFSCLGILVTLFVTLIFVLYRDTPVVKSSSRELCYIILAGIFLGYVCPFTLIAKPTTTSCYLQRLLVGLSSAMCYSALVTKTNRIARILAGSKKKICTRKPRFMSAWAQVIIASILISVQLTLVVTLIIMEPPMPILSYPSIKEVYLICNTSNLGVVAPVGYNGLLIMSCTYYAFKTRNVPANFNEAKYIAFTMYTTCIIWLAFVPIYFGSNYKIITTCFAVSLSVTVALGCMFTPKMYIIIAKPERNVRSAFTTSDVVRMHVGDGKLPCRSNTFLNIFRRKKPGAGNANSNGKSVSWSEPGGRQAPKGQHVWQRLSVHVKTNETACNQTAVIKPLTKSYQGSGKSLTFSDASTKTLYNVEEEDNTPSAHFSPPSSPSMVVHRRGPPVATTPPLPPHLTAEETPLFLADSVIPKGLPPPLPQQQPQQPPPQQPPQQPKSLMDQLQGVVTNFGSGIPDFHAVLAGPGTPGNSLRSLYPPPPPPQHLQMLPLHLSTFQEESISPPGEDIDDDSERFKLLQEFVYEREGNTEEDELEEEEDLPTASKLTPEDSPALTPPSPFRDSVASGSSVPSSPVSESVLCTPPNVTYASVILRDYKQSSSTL

Turning to `CCc1cc2cc(C(=O)[C@H]3CC[C@@H](OC)CC3)ccc2nc1C`, the ID/g in data set [1] worked out at 0.1%; in [2], 0.13%; in data set [3], 0.2%; in data set [4], 0.17%; in data set [5], 0.26%; in [6], 0.58%. For the same compound, the ID/g in data set [7] was determined as 0.1%; in [8] it was 0.17%; in data set [9], 0.61%; in data set [10] it was 0.07%; in data set [11], 0.27%; in [12] it was 0.47%. In addition, the ID/g in data set [13] amounted to 0.52%; in data set [14], 0.73%; in data set [15], 0.42%; in data set [16] it was 0.13%; in data set [17], 1.24%; in data set [20], 0.07%. The inhibitory constant (Ki) in data set [18] came out at 2370 nM; in data set [19] it was 0.87 nM.

Broadly, the Ki is the equilibrium dissociation constant of an inhibitor or competing ligand from its target. The low end stands for a stronger hold on the target, the high end for a looser hold on the target.

These data come from ChEMBL document CHEMBL1141135, “A positron emission tomography radioligand for the in vivo labeling of metabotropic glutamate 1 receptor: (3-ethyl-2-[11C]methyl-6-quinolinyl)(cis- 4-methoxycyclohexyl)methanone” (J Med Chem, 2005).
